Only some compounds are listed: those with a hit (about 3.3% of all), similar ones and a draw of the others.
ABCB6 inh MLPCN: ABCB6 transporter inhibitors, primary screen, K562-ABCB6 cells, flow cytometry, MLPCN library | ATP-binding cassette sub-family B member 6 (Homo sapiens), Q9NP58 | fluorescence ratio to DMSO, % at 10 µM | 0.19% of 360,000 active | K562-ABCB6 porphyrin accumulation, 1 h; hits give low values | AID 602162, 2011;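 active = fluorescence ratio to DMSO below 75%, the collection mean minus 3 SD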;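 also: signal is porphyrin accumulated inside mitochondria; 100% equals median channel fluorescence of DMSO control wells; lower ratio means ABCB6 inhibition with less porphyrin fluorescence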
Target sequence (Q9NP58 whole entry, looked up): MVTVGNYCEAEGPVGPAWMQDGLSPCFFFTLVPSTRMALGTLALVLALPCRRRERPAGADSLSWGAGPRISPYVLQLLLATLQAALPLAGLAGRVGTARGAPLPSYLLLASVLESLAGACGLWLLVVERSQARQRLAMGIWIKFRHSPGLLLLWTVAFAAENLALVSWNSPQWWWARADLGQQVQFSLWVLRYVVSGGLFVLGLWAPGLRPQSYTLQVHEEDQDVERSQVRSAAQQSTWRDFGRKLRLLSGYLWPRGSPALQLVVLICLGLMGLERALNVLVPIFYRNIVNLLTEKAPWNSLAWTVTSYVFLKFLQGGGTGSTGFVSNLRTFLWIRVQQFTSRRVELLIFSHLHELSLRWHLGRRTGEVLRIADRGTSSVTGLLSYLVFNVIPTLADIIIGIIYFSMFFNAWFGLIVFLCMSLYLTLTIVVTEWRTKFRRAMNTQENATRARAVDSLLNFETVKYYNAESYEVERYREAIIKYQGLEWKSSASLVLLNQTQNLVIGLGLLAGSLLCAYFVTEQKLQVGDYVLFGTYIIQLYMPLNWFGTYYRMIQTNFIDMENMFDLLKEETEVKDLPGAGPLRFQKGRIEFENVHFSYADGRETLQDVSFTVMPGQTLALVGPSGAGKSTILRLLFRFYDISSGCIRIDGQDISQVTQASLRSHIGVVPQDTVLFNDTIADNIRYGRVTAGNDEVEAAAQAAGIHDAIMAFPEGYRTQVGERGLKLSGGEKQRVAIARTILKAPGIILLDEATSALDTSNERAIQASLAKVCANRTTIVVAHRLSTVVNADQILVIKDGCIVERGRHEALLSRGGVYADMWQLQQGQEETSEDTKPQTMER
GAA850 FXN act: FXN promoter activators, primary screen, cell-based, luciferase luminescence, HEK293 lucGAA850. HEK293 lucGAA850 FXN promoter luciferase reporter, 24 h; percent of 10 µM SAHA response. activation, % at 6 µM. 0.56% of 360,000 active;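 active = activation above the average of all compounds screened plus 3 SD, cutoff fixed separately per campaign, cut at about 7.5% in these data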;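 also: 0% = DMSO wells and 100% = 10 µM SAHA wells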
STAT3 activator: IL-6 driven STAT3 reporter potentiators, primary screen, U3A cells, luciferase, luminescence, MLSCN library. activation (% of control), % at 5.6 µM. IL-6 STAT3-luciferase reporter; 100% = signal with IL-6 EC80 alone. AID 871, 2007. 0.91% of 190,000 active;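 active = activation above the screen-wide mean of compound activation plus 3 SD, cut at about 130% in these data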;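 also: 0% = background luminescence of wells with medium and substrate only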
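Test system: STAT3-luciferase reporter U3A cells; Detection: reporter luminescence signal; Times: 1 h compound pre-exposure, 6 h IL-6 stimulation, 37 °C; Benchmarks: IL-6-only high control; Also added: IL-6 stimulus at 33 ng/mL final.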
AHR activator: AHR activators, primary screen, cell-based, luminescence, luciferase reporter, human; Aryl hydrocarbon receptor (Homo sapiens), P35869; AHR-responsive luciferase reporter cells; activation, % at 5 µM; 2.5% of 320,000 active; AID 2796, 2010; in the data active = activation above about 47%;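 also: 0% = vehicle wells and 100% = reference agonist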
* = called active by the depositor.

How did O=C(Nc1ncc2c(n1)-c1ccccc1CC2)c1cccc(Cl)c1 do in these assays?
ABCB6 inh MLPCN: 103.0; GAA850 FXN act: -2.9; STAT3 activator: 86.2; AHR activator: 28.8

How did Cc1csc(N2CCCC2=O)n1 do in these assays?
ABCB6 inh MLPCN: 100.0; GAA850 FXN act: 0.5; STAT3 activator: 99.0; AHR activator: -0.9

Results for COc1cccc(C2=Cc3ccc(F)cc3C(CC(C)=O)N2c2ccc(C#CC3(O)CCCCC3)cc2)c1 (stereo not drawn) ?
ABCB6 inh MLPCN: 95.0

What do the screens show for `Cc1oncc1C(=O)Nc1ccc2ccccc2c1`?
ABCB6 inh MLPCN: 96.0; GAA850 FXN act: 1.2

What do the screens show for `COc1cc(OC)cc(C(=O)NC(=S)NCc2ccco2)c1`?
ABCB6 inh MLPCN: 105.0; GAA850 FXN act: -0.4; STAT3 activator: 103.3; AHR activator: 64.2*

Results for O=C(CSc1nnc2c3ccccc3c3ccccc3c2n1)Nc1ccccc1F ?
ABCB6 inh MLPCN: 120.0; GAA850 FXN act: 0.9; STAT3 activator: 131.2; AHR activator: 68.4*

What do the screens show for `COc1ccc(/C=C/C(=O)c2ccc(OC)cc2OC)cc1`?
ABCB6 inh MLPCN: 93.0; GAA850 FXN act: -0.3; AHR activator: -3.0

What do the screens show for `O=C(Cn1nc(C(=O)O)c2ccccc2c1=O)Nc1cccc(Br)c1`?
ABCB6 inh MLPCN: 98.0; GAA850 FXN act: 0.2; AHR activator: 3.2

What do the screens show for `C/C(=N\Nc1c(Cl)c(Cl)nc(C(=O)O)c1Cl)c1ccc(O)cc1`?
ABCB6 inh MLPCN: 103.0; GAA850 FXN act: 1.1; AHR activator: 50.0*

How did COc1cc2c(cc1NC(=O)CSc1nnc(Cc3cccs3)n1Cc1ccco1)oc1ccccc12 do in these assays?
ABCB6 inh MLPCN: 92.0; GAA850 FXN act: -2.9; STAT3 activator: 110.4; AHR activator: 28.0

What do the screens show for `Cc1cc(C)cc(-n2c(C)cc(/C=N/NC(=O)c3ccncc3)c2C)c1`?
ABCB6 inh MLPCN: 99.0; GAA850 FXN act: 4.5; STAT3 activator: 92.7; AHR activator: 10.6

What do the screens show for `O=C(CC1NCCc2ccccc21)Nc1ccc(Cl)cc1` (stereo not drawn)?
ABCB6 inh MLPCN: 100.0; GAA850 FXN act: 2.7; STAT3 activator: 133.0*; AHR activator: 75.3*

What do the screens show for `c1ccc(-c2nc(SCc3nc4ccccc4[nH]3)c3oc4ccccc4c3n2)cc1`?
ABCB6 inh MLPCN: inconclusive; GAA850 FXN act: 3.5; AHR activator: 67.5*

How did O=C(Nc1cc(C(F)(F)F)ccc1-n1cncn1)c1cn2ccccc2n1 do in these assays?
ABCB6 inh MLPCN: 99.0; GAA850 FXN act: 2.2; AHR activator: 77.9*

What do the screens show for `CC1CN(c2nc3c(c(=O)n(C)c(=O)n3C)n2Cc2c(F)cccc2Cl)CC(C)O1` (stereo not drawn)?
ABCB6 inh MLPCN: 95.0; GAA850 FXN act: 2.5; STAT3 activator: 92.9; AHR activator: -0.9

What do the screens show for `CCOc1cccc(C(=O)Nc2nnc(-c3ccco3)s2)c1`?
ABCB6 inh MLPCN: 102.0; GAA850 FXN act: -0.4; STAT3 activator: 60.9; AHR activator: 48.2*

What do the screens show for `Cc1ccnc(NS(=O)(=O)c2ccc(NC(=O)c3ccccc3F)cc2)n1`?
ABCB6 inh MLPCN: 92.0; GAA850 FXN act: 0.4; AHR activator: 58.1*

What do the screens show for `Cc1ccc(C(C)C)c(OCC(=O)N2CCN(c3ncccn3)CC2)c1`?
ABCB6 inh MLPCN: 91.0; GAA850 FXN act: 1.5; AHR activator: -0.5

How did CCOC(=O)c1c(/N=C/N(C)C)sc(/C=N/Nc2ccccc2)c1-c1ccc(Cl)cc1 do in these assays?
ABCB6 inh MLPCN: 104.0; GAA850 FXN act: 1.1; STAT3 activator: 108.8; AHR activator: 92.1*

What do the screens show for `N#CC(c1cccc([N+](=O)[O-])c1)C(CC(=O)c1ccccc1)c1ccccc1` (stereo not drawn)?
ABCB6 inh MLPCN: 100.0; GAA850 FXN act: 0.1

What do the screens show for `Cc1cc(/C=N/NC(=O)c2ccsc2)c(C)n1-c1cnccn1`?
ABCB6 inh MLPCN: 105.0; GAA850 FXN act: 4.8; STAT3 activator: 113.2; AHR activator: 77.5*

How did O=C(CSc1ccc(Br)cc1)NCC1(N2CCCCC2)CCCCC1 do in these assays?
ABCB6 inh MLPCN: 99.0; GAA850 FXN act: 2.0

How did COc1cc(CC(=O)OCC(=O)NC2CCCCCC2)cc(OC)c1OC do in these assays?
ABCB6 inh MLPCN: 96.0; GAA850 FXN act: -0.5; AHR activator: 0.1

What do the screens show for `CC(NS(C)(=O)=O)C(c1cccs1)N1CCN(C)CC1` (stereo not drawn)?
ABCB6 inh MLPCN: 98.0; GAA850 FXN act: 1.2; STAT3 activator: 92.8; AHR activator: 4.0

How did COc1cc(C(=O)N2Cc3cc4ccccc4nc3C2C)cc(OC)c1OC (stereo not drawn) do in these assays?
ABCB6 inh MLPCN: 101.0; GAA850 FXN act: -1.6

Results for CC(NC(=O)c1cc(-c2ccccn2)nc2ccc(Cl)cc12)C1CCCO1 (stereo not drawn) ?
ABCB6 inh MLPCN: 105.0; GAA850 FXN act: -0.5; AHR activator: 51.7*

How did COc1ccc(NC(=O)Nc2ccc(O)c3ccccc23)cc1 do in these assays?
AHR activator: 75.2*

Results for O=c1[nH]c2ccc(NCc3ccc(OCc4ccccc4Cl)cc3)cc2[nH]1 ?
ABCB6 inh MLPCN: 97.0; GAA850 FXN act: 2.4

What do the screens show for `COc1ccc(NC(=O)C(Cl)=C(Cl)Cl)cn1`?
ABCB6 inh MLPCN: 103.0; GAA850 FXN act: -2.6; STAT3 activator: 102.4

What do the screens show for `O=[N+]([O-])c1cccc(-c2nc(-c3ccccc3)no2)c1`?
ABCB6 inh MLPCN: 81.0; GAA850 FXN act: 2.3; STAT3 activator: 139.9*; AHR activator: 57.6*

How did C=CCN1C(=O)NC(c2ccccc2)(C(F)(F)F)S/C1=C(\C#N)c1nnc(N2CCOCC2)n1-c1ccccc1 (stereo not drawn) do in these assays?
ABCB6 inh MLPCN: 92.0; GAA850 FXN act: 2.0; STAT3 activator: 109.7; AHR activator: -0.5

How did CCOC(=O)C1=C(O)c2ccccc2C(=O)/C1=C\c1ccc(C)cc1 do in these assays?
ABCB6 inh MLPCN: inactive; GAA850 FXN act: 0.7; STAT3 activator: 134.0*; AHR activator: 37.4

Results for CC(C)c1ccc(-n2cnn(-c3ncccc3[N+](=O)[O-])c2=O)cc1 ?
ABCB6 inh MLPCN: 96.0; GAA850 FXN act: 0.7; STAT3 activator: 104.7; AHR activator: 50.7*

How did COc1ccc(NC(=O)CCC(=O)c2cccs2)c(OC)c1 do in these assays?
ABCB6 inh MLPCN: 99.0; GAA850 FXN act: 1.5; AHR activator: 1.2

Results for COCCn1c(=NC(=O)c2ccc(S(=O)(=O)N3CCc4ccccc4C3)cc2)sc2cc(S(N)(=O)=O)ccc21 ?
ABCB6 inh MLPCN: 91.0; GAA850 FXN act: 5.1; STAT3 activator: 135.2*; AHR activator: 0.3

Results for N#C/C(=C(/O)COC(=O)c1ccc(Cl)c(S(=O)(=O)N2CCOCC2)c1)c1nc2ccccc2[nH]1 ?
ABCB6 inh MLPCN: 102.0; GAA850 FXN act: 0.5; STAT3 activator: 97.8; AHR activator: 19.8

What do the screens show for `CC(=O)Nc1ccc(N=Cc2c(O)c(C(=O)Nc3ccccc3)cc3ccccc23)cc1`?
STAT3 activator: 144.9*; AHR activator: 29.0

From PubChem BioAssay
